Source: PubChem BioAssay
Hits are enriched below; roughly 2.9% of the tested compounds scored in any of these assays.
TRPC6 act = activators of mouse TRPC6 channel. Q61143. HEK293-TRPC6 membrane potential dye fluorescence; stronger effect = higher value. B-score at 10 µM. 0.13% of 310,000 active;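 active means B-score of the integrated fluorescence ratio above library mean plus 3 SD, and starting fluorescence ratio within library mean plus 5 SD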;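 further: higher score means more depolarization so channel activation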
TRPC4 potent = allosteric potentiators of mouse TRPC4 channel; Q9QUQ5; HEK293 TRPC4beta/mu-opioid, DAMGO EC20, Fluo-4 Ca2+ flux; stronger effect = higher value; 0.42% of 310,000 active; B-score at 10 µM;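 active means B-score of calcium response area above 5 SD of library B-scores, with initial fluorescence ratio within 5 SD of library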
Target sequence (Q9QUQ5 whole entry, looked up): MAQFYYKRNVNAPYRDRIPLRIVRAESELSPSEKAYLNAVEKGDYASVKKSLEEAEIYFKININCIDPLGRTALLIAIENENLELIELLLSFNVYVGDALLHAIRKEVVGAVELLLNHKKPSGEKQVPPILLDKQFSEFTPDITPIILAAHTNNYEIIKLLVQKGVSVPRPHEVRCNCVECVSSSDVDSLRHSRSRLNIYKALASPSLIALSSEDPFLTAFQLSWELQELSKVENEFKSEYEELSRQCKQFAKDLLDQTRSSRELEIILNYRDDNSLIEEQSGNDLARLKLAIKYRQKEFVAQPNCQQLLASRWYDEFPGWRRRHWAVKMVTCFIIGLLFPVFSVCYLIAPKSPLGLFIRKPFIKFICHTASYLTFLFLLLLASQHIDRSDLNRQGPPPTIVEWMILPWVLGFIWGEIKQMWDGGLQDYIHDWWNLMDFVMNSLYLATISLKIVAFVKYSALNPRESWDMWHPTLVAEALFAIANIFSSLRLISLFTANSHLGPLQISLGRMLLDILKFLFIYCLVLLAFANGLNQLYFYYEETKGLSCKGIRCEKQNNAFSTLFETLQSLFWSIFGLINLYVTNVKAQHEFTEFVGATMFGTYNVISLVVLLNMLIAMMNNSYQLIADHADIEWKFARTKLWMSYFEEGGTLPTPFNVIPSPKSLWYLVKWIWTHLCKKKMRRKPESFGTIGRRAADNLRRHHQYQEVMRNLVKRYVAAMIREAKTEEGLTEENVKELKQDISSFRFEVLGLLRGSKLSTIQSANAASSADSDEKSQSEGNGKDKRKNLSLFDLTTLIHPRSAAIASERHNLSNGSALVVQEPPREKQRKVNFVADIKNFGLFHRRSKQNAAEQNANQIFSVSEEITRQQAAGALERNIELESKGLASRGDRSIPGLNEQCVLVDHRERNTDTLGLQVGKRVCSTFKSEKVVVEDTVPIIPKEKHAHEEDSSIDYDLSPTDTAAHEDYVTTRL
Kir21 inh = inhibitors of mouse Kir2.1 inward-rectifier potassium channel; B-score at 10 µM; P35561; HEK293-Kir2.1, FluxOR thallium flux fluorescence; stronger effect = lower value; AID 1672; 0.85% of 310,000 active;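 active means fluorescence ratio B-score at or below minus 3 SD of library scores, with starting-brightness B-score within 2 SD, cut at about -4.2 in these data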;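 further: channel flux triggered by added potassium and thallium sulfate stimulus; B-score of peak minus minimum fluorescence over baseline after thallium stimulus; more negative B-score means stronger Kir2.1 block with less thallium influx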
TRPC4 act = opens the mouse TRPC4 cation channel; HEK293 TRPC4beta/mu-opioid, Fluo4 calcium fluorescence; stronger effect = higher value; Q9QUQ5; B-score at 10 µM; 0.49% of 310,000 active;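 active means B-score above 5 SD of library B-scores, and initial fluorescence ratio not above library mean plus 5 SD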;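 further: positive B-score marks a calcium rise read as TRPC4 activation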
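Test system: HEK293 cells stably co-expressing mouse TRPC4beta and mu-opioid receptor | Schedule: Fluo4 dye loading 45 min at room temperature, 110 s recording | Measured by: Kinetic Fluo4 calcium fluorescence, 5 s baseline at 1 Hz | Evaluation: B score of integrated ratio | Controls: Buffer (low) and maximal DAMGO (high)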
TRPC6 inh = blocks the mouse TRPC6 cation channel; AID 2553; Q61143; B-score at 10 µM; HEK293-TRPC6, membrane potential dye, ACh-evoked depolarization; stronger effect = lower value; 1.1% of 310,000 active;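 active means B-score under library mean minus 3 SD, initial fluorescence not abnormally high, positive integrated signal ratio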;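 further: B-score derived from integrated fluorescence ratio over the kinetic read; more negative B-score means stronger inhibition of depolarization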
TRPC4 block = blocks the mouse TRPC4 cation channel. 0.39% of 300,000 active. HEK293 TRPC4beta/mu-opioid, DAMGO-evoked Fluo4 calcium flux; stronger effect = lower value. Q9QUQ5. B-score at 10 µM. AID 2247;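 active means B-score over 3 SD under the library average, no early fluorescence shift, positive overall ratio signal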
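material = TRPC4beta/mu-opioid receptor HEK293 cell line | probe or stimulus = sequential submaximal and maximal DAMGO stimulation | compound dosing = one concentration per compound | measured by = Fluo4 Ca2+ flux fluorescence | evaluation = integrated fluorescence ratio relative to baseline, converted to per-well B score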
TRPC4 spec 2 = second check of whether TRPC6 inhibitors also affect mouse TRPC4. shares compounds with TRPC6 inh. HEK293 TRPC4/MOR, membrane potential dye fluorescence; channel activated by saturating DAMGO dose. inhibition, % at 10 µM. 42% of 920 active. AID 2776;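 active means compounds whose fluorescence signal differed from control wells by over 3 SD, either direction, in both duplicate plates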
TRPC4 spec = tests whether TRPC6 inhibitors also affect mouse TRPC4. HEK293 TRPC4/mu-opioid, membrane potential fluorescence. 61% of 920 active. shares compounds with TRPC6 inh. AID 2777. activity change, negative = inhibition, % at 10 µM;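 active means rise or fall in signal beyond 3 SD of buffer-only wells in both replicate plates, either sign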;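 further: integrated kinetic ratio of fluorescence range over baseline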
HEK293 MPD ctr 2-1 = second counter-screen for TRPC6 inhibitors: parental HEK293 cells; shares compounds with TRPC6 inh; parental HEK293 membrane potential dye fluorescence; maximal acetylcholine challenge after compound addition; signal change vs control, % at 10 µM; 31% of 920 active; AID 2779;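 active means membrane potential signal moving either way by over 3 SD of the maximum-effect control, in both duplicate plates, meaning non-specific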
HEK293 MPD ctr-1 = parental HEK293 nonspecific activity of TRPC6 inhibitors. membrane potential signal change, % at 10 µM. shares compounds with TRPC6 inh. parental HEK293 membrane potential dye fluorescence. 60% of 920 active. AID 2780;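 active means membrane potential signal shifting up or down by more than 3 SD of buffer-only wells, on both duplicate plates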
HEK293 MPD ctr-2 = parental HEK293 nonspecific activity of TRPC6 modulators; shares compounds with TRPC6 inh; membrane potential dye fluorescence; membrane potential signal change, % at 10 µM; 51% of 2,400 active; AID 488924;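 active means membrane potential signal moves up or down beyond 5 SD from buffer-only wells, on both duplicate plates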
HEK293 MPD ctr 2-2 = second counter-screen for TRPC6 modulators: effect in parental HEK293 cells. membrane potential dye fluorescence; after compound, maximal acetylcholine stimulation. AID 488926. 14% of 2,400 active. inhibition, % at 10 µM. shares compounds with TRPC6 inh;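 active means membrane potential signal drops by more than 5 SD from the mean control signal, in both duplicate plates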
TRPC4 ctr mod = selectivity of TRPC6 modulators against mouse TRPC4; shares compounds with TRPC6 inh; 69% of 2,400 active; percent change from control (negative = decrease, positive = increase), % at 10 µM; HEK293 TRPC4/mu-opioid, membrane potential fluorescence;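 active means membrane potential signal moved up or down beyond 5 SD of buffer control wells, in both duplicate plates, actives on both sides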
TRPC4/MOR inh 2 = mouse TRPC4 off-target activity of TRPC6 modulators, second screen; AID 488928; shares compounds with TRPC6 inh; inhibition, % at 10 µM; HEK293 TRPC4/mu-opioid, membrane potential dye fluorescence; stimulated with maximal-effect DAMGO; 55% of 2,400 active;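 active means drop in membrane potential signal beyond 5 SD of the control wells in both duplicate plates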;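 further: TRPC4 counter screen for TRPC6 hits run under conditions tuned for TRPC6 not TRPC4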
TRPC6 block conf = mouse TRPC6 inhibitor confirmation; HEK293-TRPC6, membrane potential dye, ACh-evoked depolarization; inhibition, % at 10 µM; 43% of 3,300 active; shares compounds with TRPC6 inh;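 active means fluorescence ratio falls more than 5 SD below the full-stimulation control mean, in both duplicate runs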;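 further: integrated fluorescence ratio of peak minus minimum over baseline after agonist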
TRPC6 act conf = mouse TRPC6 activator confirmation. shares compounds with TRPC6 inh. HEK293-TRPC6 membrane potential dye fluorescence, FDSS. activation, % at 10 µM. 11% of 2,800 active;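 active means ratio signal rise beyond 5 SD above unstimulated control wells' mean, seen in both duplicate runs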
Large screens that a line does not name were inactive (follow-up assays come after a bar, where shown).

O=C(C1CC1)N1CCN(c2ccnc3cc(Cl)ccc23)CC1	none
CC(C)Oc1ccc(C(=O)Nc2ccc(N3CCCCC3)cc2)cc1	TRPC6 inh -5.89 | HEK293 MPD ctr-2 inactive | HEK293 MPD ctr 2-2 inactive | TRPC4 ctr mod inactive | TRPC4/MOR inh 2 inactive | TRPC6 block conf inactive | TRPC6 act conf inactive
Cc1cccn2c(=O)c3cc(C#N)c(=N)n(CCN4CCOCC4)c3nc12	TRPC6 inh -5.6 | HEK293 MPD ctr-2 -150% | HEK293 MPD ctr 2-2 inactive | TRPC4 ctr mod -24% | TRPC4/MOR inh 2 inactive | TRPC6 block conf 48% | TRPC6 act conf inactive
CC(NC(=O)/C=C/c1ccccc1)c1ccccc1 (stereo unspecified)	none
COc1ccc(C2Nc3cccc4cccc(c34)N2)cc1	TRPC6 inh -5 | HEK293 MPD ctr-2 inactive | HEK293 MPD ctr 2-2 inactive | TRPC4 ctr mod -16% | TRPC4/MOR inh 2 45% | TRPC6 block conf inactive | TRPC6 act conf inactive
CCOC(=O)c1ccc(NC(=O)Oc2cc(C)c(Cl)cc2C(C)C)cc1	TRPC6 inh -9.88 | HEK293 MPD ctr-2 126.0% | HEK293 MPD ctr 2-2 inactive | TRPC4 ctr mod 13.0% | TRPC4/MOR inh 2 31.0% | TRPC6 block conf inactive | TRPC6 act conf inactive
O=C(NCCN1CCN(c2ccccc2)CC1)c1cccn2c(=O)c3ccccc3nc12	none
O=C1C2CCCCC2C(=O)N1c1ccc(NC2CCN(Cc3ccccc3)CC2)c([N+](=O)[O-])c1 (stereo unspecified)	TRPC4 act 43, TRPC6 inh -6.3 | HEK293 MPD ctr-2 inactive | HEK293 MPD ctr 2-2 inactive | TRPC4 ctr mod 14% | TRPC4/MOR inh 2 51% | TRPC6 block conf inactive | TRPC6 act conf inactive
CCc1ccc(NCc2ccc(OC)c(Cn3ccnc3)c2)cc1	TRPC6 inh -5.4 | HEK293 MPD ctr-2 inactive | HEK293 MPD ctr 2-2 inactive | TRPC4 ctr mod -10% | TRPC4/MOR inh 2 52% | TRPC6 block conf 40% | TRPC6 act conf inactive
CCN(CC)CCN(C(=O)C1=COCCO1)c1nc2cc(C)cc(C)c2s1	TRPC6 inh -6.65 | TRPC4 spec 2 44.0% | TRPC4 spec inactive | HEK293 MPD ctr 2-1 inactive | HEK293 MPD ctr-1 0.6% | TRPC6 block conf inactive | TRPC6 act conf inactive
CCCS(=O)(=O)N1CCCC(C(=O)NCC(OC)OC)C1 (stereo unspecified)	none
O=[N+]([O-])c1ccc(Oc2ccc(F)cc2)c2ccncc12	TRPC6 inh -5.1 | HEK293 MPD ctr-2 inactive | HEK293 MPD ctr 2-2 inactive | TRPC4 ctr mod inactive | TRPC4/MOR inh 2 inactive | TRPC6 block conf inactive | TRPC6 act conf inactive
O=C(c1ccco1)N1CCN(c2ccnc3cc(Cl)ccc23)CC1	TRPC6 inh -5.1 | HEK293 MPD ctr-2 -160% | HEK293 MPD ctr 2-2 inactive | TRPC4 ctr mod -26% | TRPC4/MOR inh 2 37% | TRPC6 block conf inactive | TRPC6 act conf inactive
COC(=O)CS(=O)(=O)c1cc(Br)cc2c1N(C(C)=O)CC2	none
O=C(c1ccccc1Cl)N1CCN(Cc2ccc3c(c2)OCO3)CC1	TRPC6 act 13 | HEK293 MPD ctr-2 inactive | HEK293 MPD ctr 2-2 inactive | TRPC4 ctr mod inactive | TRPC4/MOR inh 2 inactive | TRPC6 block conf inactive | TRPC6 act conf 32%
CCOC(=O)c1ccc(NC(=O)CC2C(=O)N(c3ccc(F)cc3)C(=O)N2CCC(C)C)cc1 (stereo unspecified)	TRPC6 inh -5.84 | HEK293 MPD ctr-2 inactive | HEK293 MPD ctr 2-2 inactive | TRPC4 ctr mod inactive | TRPC4/MOR inh 2 inactive | TRPC6 block conf 41.5%
Cn1c(CC(=O)Nc2ccc(Cl)cc2)nnc1SCC(=O)N1CCOCC1	none
Clc1ccc(-c2nc(NCCCN3CCOCC3)c3ccccc3n2)cc1	TRPC6 inh -6.7 | TRPC4 spec 2 72% | TRPC4 spec -24% | HEK293 MPD ctr 2-1 inactive | HEK293 MPD ctr-1 -328% | TRPC6 block conf 61% | TRPC6 act conf inactive
Cc1ccn2c(=O)c(C(=O)NCCCN3CCCCC3C)c(O)nc2c1 (stereo unspecified)	TRPC6 inh -5.3 | HEK293 MPD ctr-2 -274% | HEK293 MPD ctr 2-2 70% | TRPC4 ctr mod -44% | TRPC4/MOR inh 2 56% | TRPC6 block conf 76% | TRPC6 act conf inactive
CCN1CC(C)C(O)(c2ccccc2)CC1C (stereo unspecified)	TRPC6 inh -7.15 | TRPC4 spec 2 inactive | TRPC4 spec inactive | HEK293 MPD ctr 2-1 inactive | HEK293 MPD ctr-1 inactive | TRPC6 block conf inactive | TRPC6 act conf inactive
CCCN(CC#CC(O)(c1ccccc1)c1cccnc1)CCC (stereo unspecified)	none
CCOC(=O)C1=NN(c2ccccc2)C2=NC(C)=C(C(=O)OC)C(c3cccs3)N12 (stereo unspecified)	none
CC(=O)c1c(C)[nH]c(C(=O)OCC(=O)N2c3ccccc3NC(=O)C2(C)C)c1C	none
CCN(CC)S(=O)(=O)c1cc(NC(=O)CCCOc2ccc(C(C)=O)cc2)ccc1C	none
O=C(C[n+]1ccccc1)N/N=C/c1c(F)cccc1Cl	none
